# S1P3 ag: agonists of human S1P3 receptor; Q99500; S1P3 NFAT-BLA reporter cells, agonism, FRET ratio; relative to 1 µM S1P, basal subtracted; activation, % at 4.5 µM; 60,000 tested, 0.1% active; AID 373;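 active = activation above the screen-wide mean plus 3 SD, cut at about 4.5% in these data, passing the limit was not always enough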
# Target sequence (Q99500 whole entry, looked up): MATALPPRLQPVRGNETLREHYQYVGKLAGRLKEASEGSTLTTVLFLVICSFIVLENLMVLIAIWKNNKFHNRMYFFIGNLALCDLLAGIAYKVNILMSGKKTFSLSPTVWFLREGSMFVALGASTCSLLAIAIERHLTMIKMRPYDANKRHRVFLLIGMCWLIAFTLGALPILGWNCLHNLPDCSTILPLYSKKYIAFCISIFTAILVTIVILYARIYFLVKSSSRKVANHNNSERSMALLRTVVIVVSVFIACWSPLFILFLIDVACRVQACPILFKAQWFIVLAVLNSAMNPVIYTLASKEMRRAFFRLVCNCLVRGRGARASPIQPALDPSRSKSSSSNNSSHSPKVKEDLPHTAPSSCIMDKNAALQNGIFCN
#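 Benchmarks: high control 1 µM S1P / System: stable CHO line with human S1P3, Gα16, NFAT-BLA reporter / Dosing: single compound concentration, 4.5 µM final / Timing: 4 h compound at 37 °C, 2 h substrate at RT / Measured by: FRET β-lactamase substrate fluorescence, excitation 405 nm, 460/535 nm emission ratio, background-subtracted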
# M1 antag: blocks the rat M1 muscarinic receptor response to acetylcholine. P08482. CHO-M1 cells, Fluo-4 calcium, ACh EC80 antagonist mode; hits give low values. B-score at 10 µM. 64,000 tested, 3.4% active;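 active = calcium fluorescence response, raw or row-and-column corrected B-score, differing from the plate sample mean either way at a set confidence level, mostly lower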
# D1 allo mod: D1 dopamine receptor (human) allosteric modulation; 58,000 tested, 5.9% active; P21728; HEK293 D1, CRE-luciferase, dopamine EC30 potentiation; actives deviate in either direction; AID 641; B-score at 10 µM;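 active = luminescence count or its row- and column-corrected plate score outside the 99.7% band of the plate's sample wells, on either side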
# M1 ag: M1 muscarinic receptor agonism; CHO-M1 cells, Fluo-4 calcium fluorescence, agonist mode; hits give high values; B-score at 10 µM; 64,000 tested, 3% active; AID 626;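 active = fluorescence rise, raw or as B-score row- and column-corrected plate score, outside the 99.7% band of its plate's samples, either direction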
# S1P1 ag pot: agonists and agonism potentiators of human S1P1 receptor. P21453. S1P1 CRE-bla cells, forskolin, beta-lactamase FRET, potentiator mode; S1P1 agonist co-added at EC20, 2 nM; 100% = saturating reference agonist, 0% = basal. activation, % at 9.5 µM. 56,000 tested, 0.57% active. AID 449;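 active = activation above a cutoff set at the mean activation of all tested compounds plus 3 SD, cut at about 54% in these data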;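 also: forskolin at 4 µM as EC80 and the EC20 agonist is SEW2871; 100% = SEW2871 at its EC100 plus forskolin at EC80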
# M1 antag confirm: M1 muscarinic receptor (rat) antagonism, confirmed. 1,700 tested, 43% active. shares compounds with M1 antag. calcium response (max-min fluorescence) at 10 µM. CHO-M1 cells, Fluo-4 calcium, ACh EC80 antagonism; hits give low values. AID 677;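 active = calcium response below the same-plate mean of wells given acetylcholine alone at its 80%-effect dose, minus 3 SD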;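 also: raw fluorescence intensity difference in arbitrary instrument units and not normalized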
# mGluR4 antag: mGluR4 (human) activity, M1 antagonist secondary assay | shares compounds with M1 antag | CHO-mGluR4 calcium flux, Fluo-4 fluorescence, glutamate EC80; hits give low values | fluorescence response (max-min) at 10 µM | 1,700 tested, 0.9% active | AID 678;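 active = fluorescence response below the plate's average for near-maximal glutamate wells, less 3 SD of those wells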;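 also: raw unnormalized fluorescence span taken in the window right after glutamate addition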
# * marks the source's active call; other numbers are inactive results; x = not tested or not shown. Compounds with a hit are over-represented: about 11% of the library has one in this group of screens.
SMILES,S1P3 ag,M1 antag,D1 allo mod,M1 ag,S1P1 ag pot,M1 antag confirm,mGluR4 antag
Cc1nnc(C)c2c(C)n(Cc3ccc4c(c3)OCO4)c(C)c12,0,-4.5*,-0.98,0.25,5,535*,203
COC(=O)c1[nH]c2ccccc2c1NC(=O)CCN1CCN(C2CCCCC2)CC1,-1,-3.7*,-0.43,-0.83,-11,389*,230
COC(=O)C1=C(C)N=c2s/c(=C/c3cccs3)c(=O)n2C1c1cccs1 (stereo not given),0,-0.056,-0.46,-2.1,19,x,x
COc1ccc(CCNC(=O)c2ccncc2)cc1OC,-2,-0.031,0.076,-0.31,-10,x,x
C=CC(C)Sc1nc2c(c(=O)n(C)c(=O)n2C)n1Cc1ccccc1Cl (stereo not given),-1,-4.5*,2,0.52,7,594,265
CCn1c(=O)c(=O)[nH]c2cc(C(=O)N3CCN(c4ccccc4F)CC3)ccc21,0,0.12,-0.013,0.025,-3,x,x
CCSc1nc2c(c(=O)n(C)c(=O)n2C)n1Cc1ccc(Cl)cc1,-1,-3.7*,1.7,0.44,8,410,225
CC(=O)C1=C(C)NC(C)=C(C(C)=O)C1c1ccc(-c2ccccc2Cl)o1,-1,0.0058,-1.2,0.74,6,x,x
COC(=O)C(CC(C)C)Oc1ccc2c(C)cc(=O)oc2c1 (stereo not given),x,0.36,-1.1,-0.53,x,x,x
CCC(CO)Nc1ncnc2c1cnn2-c1ccc(OC)cc1 (stereo not given),0,0.12,-3,0.17,-8,x,x
Cc1nc(NC2=NCN(CCCN3CCOCC3)CN2)nc2c(C)cccc12,0,-7.4*,-1.4,-1.6,-26,48*,198
O=C(Nc1c(F)c(F)c(F)c(F)c1F)NC1CCCCC1,-1,-0.042,-0.89,-0.36,-5,x,x
O=C(CCCSc1nc2ccccc2s1)Nc1nccs1,0,-2.7*,2.1,-0.048,-2,620,243
CCOC(=O)c1[nH]c2ccc(OC)cc2c1NC(=O)CCN1CCc2ccccc2C1,-2,-3.1*,x,1.4,4,418*,183
CCCCOC(=O)Nc1cccc(C(C)=O)c1,-1,-4.8*,0.34,0.3,-6,625,269
COc1cccc(OCC(O)CN2C(C)CCCC2C)c1 (stereo not given),-1,-0.31,0.58,0.18,-19,x,x
CCCS(=O)(=O)N1CCCC(C(=O)N2CCN(c3ccccn3)CC2)C1 (stereo not given),0,-2.6*,1.8,0.038,-29,525,191
COC(=O)c1cc(OC)c(OC)cc1NC(=O)c1oc2ccccc2c1C,-1,0.32,0.82,-0.0083,17,x,x
CCN(CCCc1ccccc1)CCCc1ccccc1,-3,-13*,-5,-1.2,-16,18*,256
COC(=O)CSc1nnc(CNC(=O)Cc2ccccc2)n1-c1ccccc1OC,0,-0.062,-0.072,0.26,14,x,x
CCOC(=O)c1[nH]c(C)c(C(=O)Nc2ccc3c(c2)OCCO3)c1C,0,-0.51,x,0.012,4,x,x
Cc1ccc(C2CC(c3ccc(C)cc3)n3nc(N)nc3N2)cc1 (stereo not given),-1,-0.036,0.062,-1.5,-21,x,x
COc1ccc(OC)c(C2=NOC(C(=O)Nc3cccnc3)C2)c1 (stereo not given),1,0.12,1.1,-0.83,-2,x,x
COc1ccc(-c2oc3ncn(CCN4CCOCC4)c(=N)c3c2-c2ccc(OC)cc2)cc1,0,-11*,1.7,-0.17,-28,261*,264
Cc1ccc(S(=O)(=O)/N=C(\CN2CCCCC2)N2CCOCC2)cc1,1,-2.6*,0.57,-0.043,-15,589,236
SMILES,S1P3 ag,M1 antag,D1 allo mod,M1 ag,S1P1 ag pot,M1 antag confirm,mGluR4 antag
CCC(C)N(CCNC(=O)CC1Oc2ccccc2NC1=O)C1CCCCC1 (stereo not given),-1,-11*,-1.7,-0.093,-6,61*,229
COc1ccc(C(=O)C(CN2CCCC2)c2ccccc2)cc1 (stereo not given),-5,-7.4*,x,0.00053,48,239*,240
Cc1c(C(=O)OCCN2CCCCC2)oc2ccccc12,0,-10*,-0.05,0.61,-12,13*,226
O=C(CSCCNS(=O)(=O)c1ccccc1)Nc1ccccc1,-1,0.0031,0.3,-0.82,x,x,x
CC(=O)OC(C(=O)NCc1ccco1)c1cccnc1 (stereo not given),0,-1*,-1,0.97,6,657,246
CCCCOc1ccc(C(=O)N2CCCCCC2)cc1,-1,-0.16,-0.66,0,-3,x,x
CCOCCCNC(=O)c1ccc2c(c1)OCO2,-1,0.021,-0.51,0.12,x,x,x
COCCn1nnnc1CN(CCc1ccccc1)Cc1cc2ccc(C)cc2[nH]c1=O,0,0.12,0.082,-0.41,7,x,x
CCCn1cnc2cc(NCc3cccc(OC)c3)ccc21,-1,-2.4*,-0.19,-0.17,0,397*,189
CCCN(CCC)CCCNC(=O)c1ccc2c(c1)N(CC)C(=O)c1ccccc1S2=O (stereo not given),0,-4.2*,-0.076,-0.4,-1,328*,202
COc1ccc(S(=O)(=O)NCc2csc(C)n2)cc1,0,1.6,0.0038,-0.41,-6,x,x
CCN(CCNC(=O)C1CCN(c2nnc(-n3cccc3)s2)CC1)c1ccccc1,1,-0.83*,-1.2,-0.43,-2,630,192
O=C(CSc1nnc(CNC(=O)c2ccccc2F)o1)c1ccccc1,x,-3.2*,-0.78,-2,x,611,245
CCN(CC)c1ccc(C2CC(=O)NC3=C2C(=O)CC(C)(C)C3)cc1 (stereo not given),-1,-3.2*,0.61,0.23,14,381*,252
COc1ccccc1Nc1nc2ccccc2n1C,-1,-4.4*,-2.6,0.062,7,489,209
CCCCOc1ccc(CN2CCCCC2)cc1,-2,-5.1*,0.047,-0.26,-12,283*,262
O=C(CCn1cnc2ccccc2c1=O)Nc1ccc(S(=O)(=O)N2CCCC2)cc1,0,-0.37,-0.54,0.49,x,x,x
CCOC(=O)Cc1nnc(NC(=O)c2cccc(OCC)c2)s1,-1,-0.66,0.59,-0.3,5,x,x
c1coc(C2Nc3cccc4cccc(c34)N2)c1,-2,-2.2*,-0.29,0.25,-15,602,249
COc1ccc(C2C(C(=O)Nc3ccccn3)=C(C)Nc3ncnn32)c(OC)c1 (stereo not given),-1,-1.1,-0.69,0.04,-4,x,x

# Screening results from PubChem BioAssay.
